# Experimental data reported in ChEMBL document CHEMBL1124186, “Synthesis and evaluation of tylosin-related macrolides modified at the aldehyde function: a new series of orally effective antibiotics” (1988).
# What was measured:
# [1] = system: Streptococcus pyogenes; assay: In vivo effective dose against experimental infections in rodent caused by Streptococcus pyogenes C203 when administered sc; type: functional
# [2] = system: Clostridium perfringens; assay: In vitro antimicrobial activity against anaerobic bacteria clostridium perfringens 81,; type: functional
# [3] = system: Clostridioides difficile; assay: In vitro antimicrobial activity against anaerobic bacteria Clostridium difficile 2994; type: functional
# [4] = system: Streptococcus pyogenes; assay: In vitro antimicrobial activity against Streptococcus pyogenes C203; type: functional
# [5] = system: Clostridium septicum; assay: In vitro antimicrobial activity against anaerobic bacteria clostridium septicum 1128; type: functional
# [6] = In vitro antimicrobial activity against anaerobic bacteria peptostreptococcus intermedius 1264; type: functional
# [7] = system: Haemophilus influenzae; assay: In vitro antimicrobial activity against Haemophilus influenzae.; type: functional
# [8] = system: Prevotella melaninogenica; assay: In vitro antimicrobial activity against anaerobic bacteria bacteroides melaninogenicus 2736; type: functional
# [9] = system: Prevotella melaninogenica; assay: In vitro antimicrobial activity against anaerobic bacteria bacteroides melaninogenicus 1856,; type: functional
# [10] = system: Bacteroides thetaiotaomicron; assay: In vitro antimicrobial activity against anaerobic bacteria bacteroides thetaiotaomicron 1438; type: functional
# [11] = system: Enterococcus faecium; assay: In vitro antimicrobial activity against Streptococcus faecium X66; type: functional, streptococcus fae-cium
# [12] = system: Fusobacterium; assay: In vitro antimicrobial activity against anaerobic bacteria fusobacterium symbiosum 1470; type: functional
# [13] = system: Peptostreptococcus anaerobius; assay: In vitro antimicrobial activity against anaerobic bacteria eubacterium peptostreptococcus anaerobius 1428,; type: functional
# [14] = system: Cutibacterium acnes; assay: In vitro antimicrobial activity against anaerobic bacteria propionibacterium acnes 79; type: functional
# [15] = system: Chlamydia trachomatis; assay: In vitro antimicrobial activity against chlamydia trachomatis.; type: functional
# [16] = system: Staphylococcus aureus; assay: In vitro antimicrobial activity against Staphylococcus aureus X1; type: functional
# [17] = system: Bacteroides fragilis; assay: In vitro antimicrobial activity against anaerobic bacteria bacteroides fragilis 1877; type: functional
# [18] = system: Anaerococcus prevotii; assay: In vitro antimicrobial activity against anaerobic bacteria peptococcus prevoti 1281; type: functional
# [19] = system: Eikenella corrodens; assay: In vitro antimicrobial activity against anaerobic bacteria bacteroides corrodens 1874; type: functional
# [20] = system: Bacteroides fragilis; assay: In vitro antimicrobial activity against anaerobic bacteria bacteroides fragilis 1936B,; type: functional
# [21] = system: Staphylococcus epidermidis; assay: In vitro antimicrobial activity against Staphylococcus epidermidis EPI1; type: functional
# [22] = system: Collinsella aerofaciens; assay: In vitro antimicrobial activity against anaerobic bacteria eubacterium aerofaciens 1235; type: functional
# [23] = system: Fusobacterium necrophorum; assay: In vitro antimicrobial activity against anaerobic bacteria usobacterium necrophorum 6054A; type: functional
# [24] = system: Streptococcus pyogenes; assay: In vivo effective dose against experimental infections in rodent caused by Streptococcus pyogenes C203 when administered orally; type: functional; conditions: po
# [25] = system: Peptoniphilus asaccharolyticus; assay: In vitro antimicrobial activity against anaerobic bacteria peptococcus asaccharolyticus 1302; type: functional
# [26] = system: Streptococcus pneumoniae; assay: In vitro antimicrobial activity against Streptococcus pneumoniae; type: functional
# [27] = system: Bacteroides fragilis; assay: In vitro antimicrobial activity against anaerobic bacteria bacteroides fragilis 111; type: functional
# [28] = system: Phocaeicola vulgatus; assay: In vitro antimicrobial activity against anaerobic bacteria bacteroides vulgatus 1211; type: functional
# [29] = system: Streptococcus sanguinis; assay: In vitro antimicrobial activity against aerobic bacteria Streptococcus sanguis MX132; type: functional
# [30] = system: Streptococcus; assay: In vitro antimicrobial activity against aerobic bacteria Streptococcus B 8; type: functional
# [31] = system: Streptococcus; assay: In vitro antimicrobial activity against aerobic bacteria Streptococcus D 8043; type: functional
# [32] = system: Streptococcus; assay: In vitro antimicrobial activity against aerobic bacteria Streptococcus D 2041; type: functional
# [33] = system: Streptococcus; assay: In vitro antimicrobial activity against aerobic bacteria Streptococcus C 24; type: functional
# [34] = system: Haemophilus parainfluenzae; assay: In vitro antimicrobial activity against aerobic bacteria Haemophilus parainfluenzae 9796; type: functional
# [35] = system: Rattus norvegicus; assay: Peripheral plasma levels in rats after oral administration of 100 mg/kg dose for 0.5 hr; type: functional, organism-based; set-up: dose 100 mg/kg
# Method in brief: (§1)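 Rats received 100 mg/kg orally and were sampled for peripheral plasma. Concentrations were measured by Micrococcus luteus agar-diffusion microbiological assay in Antibiotic Medium 1, with zone sizes converted using the standard curve for the appropriate compound. Each value is the average of three rats per time point.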
# [36] = system: Streptococcus; assay: In vitro antimicrobial activity against aerobic bacteria Streptococcus D 9960; type: functional
# [37] = system: Rattus norvegicus; assay: Peripheral plasma levels in rats after oral administration of 100 mg/kg dose for 1 hr; type: functional, organism-based; set-up: dose 100 mg/kg; method in brief: as §1
# [38] = system: Rattus norvegicus; assay: Peripheral plasma levels in rats after oral administration of 100 mg/kg dose for 2 hr; type: functional, organism-based; set-up: dose 100 mg/kg; method in brief: as §1
# [39] = system: Staphylococcus epidermidis; assay: In vitro antimicrobial activity against aerobic bacteria Streptococcus epi 222; type: functional
# [40] = system: Streptococcus pneumoniae; assay: In vitro antimicrobial activity against aerobic bacteria Streptococcus pneumoniae B1-438; type: functional, streptococcus pneum
# [41] = system: Rattus norvegicus; assay: Peripheral plasma levels in rats after oral administration of 100 mg/kg dose for 4 hr; type: functional, organism-based; set-up: dose 100 mg/kg; method in brief: as §1
# [42] = system: Staphylococcus aureus; assay: In vitro antimicrobial activity against aerobic bacteria Staphylococcus aureus 513E; type: functional
# [43] = system: Staphylococcus aureus; assay: In vitro antimicrobial activity against aerobic bacteria Staphylococcus aureus V135; type: functional
# [44] = system: Staphylococcus aureus; assay: In vitro antimicrobial activity against aerobic bacteria Staphylococcus aureus V140,; type: functional
# [45] = system: Streptococcus; assay: In vitro antimicrobial activity against aerobic bacteria Streptococcus B 14; type: functional
# [46] = system: Haemophilus influenzae; assay: In vitro antimicrobial activity against aerobic bacteria Haemophilus influenzae 465; type: functional
# [47] = system: Mus musculus; assay: Peripheral plasma levels in mice after oral administration of 100 mg/kg dose for 0.25 hr; type: functional, organism-based; set-up: dose 100 mg/kg
# Method in brief: (§2)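 Mice were given the compound orally and sampled for peripheral plasma at each time point. Plasma was assayed microbiologically against Micrococcus luteus seeded in Antibiotic Medium 1. Inhibition zone sizes were read, and concentrations were calculated from each compound's own standard curve. Each value is the mean of five mice per time point.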
# [48] = system: Haemophilus influenzae; assay: In vitro antimicrobial activity against aerobic bacteria Haemophilus influenzae 76; type: functional
# [49] = system: Mus musculus; assay: Peripheral plasma levels in mice after oral administration of 100 mg/kg dose for 2 hr; type: functional, organism-based; set-up: dose 100 mg/kg; method in brief: as §2
# [50] = system: Mus musculus; assay: Peripheral plasma levels in mice after oral administration of 100 mg/kg dose for 0.5 hr; type: functional, organism-based; set-up: dose 100 mg/kg; method in brief: as §2
# [51] = system: Rattus norvegicus; assay: Peripheral plasma levels in rats after oral administration of 100 mg/kg dose for 0.25 hr; type: functional, organism-based; set-up: dose 100 mg/kg; method in brief: as §1
# [52] = system: Streptococcus; assay: In vitro antimicrobial activity against aerobic bacteria Streptococcus G Kruder; type: functional
# [53] = system: Mus musculus; assay: Peripheral plasma levels in mice after oral administration of 100 mg/kg dose for 1 hr; type: functional, organism-based; set-up: dose 100 mg/kg; method in brief: as §2
# [54] = system: Streptococcus; assay: In vitro antimicrobial activity against aerobic bacteria Streptococcus B 5; type: functional
# [55] = system: Haemophilus influenzae; assay: In vitro antimicrobial activity against aerobic bacteria Haemophilus influenzae MX366,; type: functional
compound,measurement,setting,value
CC[C@H]1C[C@@H](C)C(=O)/C=C/C(C)=C/[C@H](CO)[C@@H](CC)OC(=O)C[C@@H](O)[C@H](C)[C@H]1O[C@@H]1O[C@H](C)[C@@H](O)[C@H](N(C)C)[C@H]1O,ED50,[1],> 30 mg/kg
same,MIC,[2],2 µg/mL
same,MIC,[3],2 µg/mL
same,MIC,[4],8 µg/mL
same,MIC,[5],2 µg/mL
same,MIC,[6],> 8 µg/mL
same,MIC,[7],32 µg/mL
same,MIC,[8],> 8 µg/mL
same,MIC,[9],> 8 µg/mL
same,MIC,[10],> 8 µg/mL
same,MIC,[11],16 µg/mL
same,MIC,[12],> 8 µg/mL
same,MIC,[13],> 8 µg/mL
same,MIC,[14],2 µg/mL
same,MIC,[15],0.5 µg/mL
same,MIC,[16],4 µg/mL
same,MIC,[17],> 8 µg/mL
same,MIC,[18],> 8 µg/mL
same,MIC,[19],> 8 µg/mL
same,MIC,[20],> 8 µg/mL
same,MIC,[21],8 µg/mL
same,MIC,[22],2 µg/mL
same,MIC,[23],8 µg/mL
same,ED50,[24],75 mg/kg
same,MIC,[25],> 8 µg/mL
same,MIC,[26],8 µg/mL
same,MIC,[27],> 8 µg/mL
same,MIC,[28],> 8 µg/mL
CC[C@H]1OC(=O)[C@H](C)[C@@H](O[C@H]2C[C@@](C)(OC)[C@@H](O)[C@H](C)O2)[C@H](C)[C@@H](O[C@@H]2O[C@H](C)C[C@H](N(C)C)[C@H]2O)[C@](C)(O)C[C@@H](C)C(=O)[C@H](C)[C@@H](O)[C@]1(C)O [ERYTHROMYCIN],MIC,[29],0.03 µg/mL
same,MIC,[30],0.06 µg/mL
same,MIC,[2],< 0.5 µg/mL
same,MIC,[31],0.06 µg/mL
same,MIC,[3],< 0.5 µg/mL
same,MIC,[32],1 µg/mL
same,MIC,[33],0.12 µg/mL
same,MIC,[34],4 µg/mL
same,MIC,[5],< 0.5 µg/mL
same,MIC,[6],< 0.5 µg/mL
same,Concentration,[35],0.1 µg ml-1 ml-1
same,MIC,[36],2 µg/mL
same,Concentration,[37],0.1 µg ml-1 ml-1
same,MIC,[8],1 µg/mL
same,Concentration,[38],0.2 µg ml-1 ml-1
same,MIC,[9],2 µg/mL
same,MIC,[39],0.06 µg/mL
same,MIC,[40],6 µg/mL
same,MIC,[10],1 µg/mL
same,MIC,[12],2 µg/mL
same,Concentration,[41],0.4 µg ml-1 ml-1
same,MIC,[13],1 µg/mL
same,MIC,[42],0.25 µg/mL
same,MIC,[14],< 0.5 µg/mL
same,MIC,[17],4 µg/mL
same,MIC,[43],0.25 µg/mL
same,MIC,[19],1 µg/mL
same,MIC,[44],0.25 µg/mL
same,MIC,[45],0.12 µg/mL
same,MIC,[20],2 µg/mL
same,MIC,[46],4 µg/mL
same,MIC,[22],< 0.5 µg/mL
same,Concentration,[47],2.5 µg ml-1 ml-1
same,MIC,[23],2 µg/mL
same,MIC,[48],2 µg/mL
same,Concentration,[49],0.7 µg ml-1 ml-1
same,Concentration,[50],5.6 µg ml-1 ml-1
same,Concentration,[51],0.1 µg ml-1 ml-1
same,MIC,[52],0.1 µg/mL
same,Concentration,[53],2.7 µg ml-1 ml-1
same,MIC,[54],0.06 µg/mL
same,MIC,[25],8 µg/mL
same,MIC,[55],4 µg/mL
same,MIC,[27],1 µg/mL
same,MIC,[28],< 0.5 µg/mL
CC[C@H]1OC(=O)C[C@@H](O)[C@H](C)[C@@H](O[C@@H]2O[C@H](C)[C@@H](O)[C@H](N(C)C)[C@H]2O)[C@@H](CCSc2ccccc2)C[C@@H](C)C(=O)/C=C/C(C)=C/[C@@H]1CO[C@@H]1O[C@H](C)[C@@H](O)[C@@H](OC)[C@H]1OC,ED50,[1],10 mg/kg
same,MIC,[4],0.25 µg/mL
same,Concentration,[35],1.3 µg/mL
same,Concentration,[37],2.5 µg/mL
same,Concentration,[38],2.9 µg/mL
same,MIC,[11],8 µg/mL
same,Concentration,[41],4.2 µg/mL
same,MIC,[16],0.25 µg/mL
same,MIC,[21],0.25 µg/mL
same,Concentration,[51],0.5 µg/mL
same,MIC,[26],2 µg/mL
